Measured values taken from ChEMBL document CHEMBL1795261, “HIF-1α inhibitors: synthesis and biological evaluation of novel moracin O and P analogues” (Eur J Med Chem, 2011).
pIC50: −log10 of the molar value. Active and inactive are the calls of the source. The rule behind the calls is not given here.

What was measured:
[1] = target: T1, Hypoxia-inducible factor 1-alpha (Homo sapiens, UniProt Q16665); assay: Inhibition of hypoxia-induced HIF1alpha activation in human Hep3B cells after 16 hrs by HRE-luciferase reporter assay; type: cell-based; conditions: hep 3b2
Target sequence in this assay (Q16665 whole entry): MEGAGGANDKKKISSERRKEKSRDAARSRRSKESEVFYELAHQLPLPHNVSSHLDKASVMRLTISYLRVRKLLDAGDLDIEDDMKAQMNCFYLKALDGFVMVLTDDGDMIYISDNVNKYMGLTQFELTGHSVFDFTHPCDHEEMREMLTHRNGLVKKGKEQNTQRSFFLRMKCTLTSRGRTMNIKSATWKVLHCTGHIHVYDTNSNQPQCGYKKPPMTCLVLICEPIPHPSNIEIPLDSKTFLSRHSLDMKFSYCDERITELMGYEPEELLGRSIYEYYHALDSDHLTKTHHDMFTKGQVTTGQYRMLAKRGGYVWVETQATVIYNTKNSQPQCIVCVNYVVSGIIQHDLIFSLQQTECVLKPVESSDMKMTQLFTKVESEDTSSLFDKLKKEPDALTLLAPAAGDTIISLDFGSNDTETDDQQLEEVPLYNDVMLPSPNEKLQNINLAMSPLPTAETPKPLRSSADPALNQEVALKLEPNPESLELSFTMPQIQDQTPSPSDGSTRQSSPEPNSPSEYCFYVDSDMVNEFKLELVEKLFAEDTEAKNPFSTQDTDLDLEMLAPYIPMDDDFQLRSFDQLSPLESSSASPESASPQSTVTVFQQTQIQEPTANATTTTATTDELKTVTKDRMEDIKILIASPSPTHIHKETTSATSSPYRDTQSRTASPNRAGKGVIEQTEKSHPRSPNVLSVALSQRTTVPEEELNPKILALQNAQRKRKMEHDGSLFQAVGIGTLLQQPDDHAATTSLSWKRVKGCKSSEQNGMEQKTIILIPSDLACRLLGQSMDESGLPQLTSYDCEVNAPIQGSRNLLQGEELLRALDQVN

[2] = Cytotoxicity against human Hep3B cells after 24 hrs by MTT assay; type: cell-based, Hep 3B2
[3] = target: T1, Hypoxia-inducible factor 1-alpha; assay: Inhibition of hypoxia-induced HIF1alpha protein accumulation in nucleus of human Hep3B cells after 12 hrs by Western blot analysis; type: functional, cell-based; conditions: Hep 3B2
Procedure, shortened: (§1)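 Hep3B cells were kept under normoxia or hypoxia for 12 h with or without compound. HIF-1α in nuclear extracts was detected by western blot, with the same blot reprobed for topoisomerase-I as loading control. Bands were quantified by image scanning in arbitrary units.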
Target sequence in this assay (Q16665 whole entry, looked up): as the sequence (Q16665 whole entry) above

[4] = target: T1, Hypoxia-inducible factor 1-alpha; assay: Inhibition of HIF1alpha-mediated VEGF production in human Hep3B cells under hypoxic condition after 17.5 hrs by ELISA; type: cell-based; conditions: Hep 3B2
Procedure, shortened: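 Hep3B cells were held under normoxia or hypoxia for 17.5 h with or without compound. Secreted VEGF was then measured by ELISA in the culture supernatant.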
Target sequence in this assay (Q16665 whole entry, looked up): as the sequence (Q16665 whole entry) above

[5] = target: T1, Hypoxia-inducible factor 1-alpha; assay: Inhibition of hypoxia-induced HIF1alpha protein accumulation in nucleus of human Hep3B cells after 12 hrs at 10 uM by Western blot analysis; type: functional, cell-based; conditions: Hep 3B2; procedure, shortened: as §1
Target sequence in this assay (Q16665 whole entry, looked up): as the sequence (Q16665 whole entry) above

Row | Structure (SMILES) | pIC50 [1] | inhibition [3] | inhibition [4] | inhibition [5] | pIC50 [2]
1 | CC(C)(O)C1Cc2ccc(OC(=O)c3cc(O)cc(O)c3)cc2O1 (stereo not drawn) | < 4.52 |  |  |  | < 4.52
2 | CC(C)(O)C1Cc2cc3cc(-c4ccc(OCc5ccccc5)cc4)oc3cc2O1 (stereo not drawn) | 6.31 |  |  |  | < 4.52
3 | CCOC(=O)COc1ccc(-c2cc3cc4c(cc3o2)OC(C(C)(C)O)C4)cc1 (stereo not drawn) | 7.27 |  |  |  | < 4.52
4 | CC(C)(O)[C@H]1Cc2cc3cc(-c4cc(O)cc(O)c4)oc3cc2O1 | 8.17 | Dose-dependent effect |  |  | 
5 | CC(C)(O)C1Cc2cc3cc(-c4cc(F)cc(F)c4)oc3cc2O1 (stereo not drawn) | 6.44 |  |  |  | < 4.52
6 | CC1(C)Oc2cc(OC(=O)c3ccc(-c4cccc(C#N)c4)cc3)ccc2CC1O (stereo not drawn) | < 4.52 |  |  |  | < 4.52
7 | COc1cc(OC)cc(-c2cc3cc4c(cc3o2)OC(C(C)(C)O)C4)c1 (stereo not drawn) | 8.00 |  |  |  | < 4.52
8 | Cn1cncc1-c1cc2cc3c(cc2o1)OC(C(C)(C)O)C3 (stereo not drawn) | < 7.52 |  |  |  | < 4.52
9 | CC(C)(O)C1Cc2cc3cc(-c4cccc(O)c4)oc3cc2O1 (stereo not drawn) | 7.34 |  |  |  | < 4.52
10 | COc1ccc(-c2cc3cc4c(cc3o2)OC(C(C)(C)O)C4)cc1 (stereo not drawn) | 6.96 |  |  |  | < 4.52
11 | COc1cccc(-c2cc3cc4c(cc3o2)OC(C(C)(C)O)C4)c1 (stereo not drawn) | 8.15 |  |  |  | < 4.52
12 | CC1(C)Oc2cc(OC(=O)c3cc(OCc4ccccc4)cc(OCc4ccccc4)c3)ccc2CC1O (stereo not drawn) | 5.59 |  |  |  | < 4.52
13 | CC1(C)Oc2cc3oc(-c4cc(O)cc(O)c4)cc3cc2C[C@H]1O [MORACIN P] | 7.97 |  |  |  | 
14 | Cc1ccc(-c2cc3cc4c(cc3o2)OC(C(C)(C)O)C4)cc1 (stereo not drawn) | 6.51 |  |  |  | < 4.52
15 | CC1(C)Oc2cc(OC(=O)c3ccc(OCc4ccccc4)c(OCc4ccccc4)c3)ccc2CC1O (stereo not drawn) | 5.14 |  |  |  | < 4.52
16 | COc1cccc(-c2ccc(C(=O)Oc3ccc4c(c3)OC(C(C)(C)O)C4)cc2)c1 (stereo not drawn) | < 4.52 |  |  |  | < 4.52
17 | CC1(C)Oc2cc3oc(-c4cc(O)cc(O)c4)cc3cc2CC1O (racemic) [(+/-)-MORACIN P] | 4.97 |  |  |  | < 4.52
18 | CC(C)(O)C1Cc2cc3cc(-c4ccccc4)oc3cc2O1 (stereo not drawn) | 7.27 |  |  |  | < 4.52
19 | CC1(C)Oc2cc(OC(=O)c3ccc(-c4ccc(F)cc4F)cc3)ccc2CC1O (stereo not drawn) | 4.75 |  |  |  | < 4.52
20 | CC1(C)Oc2cc(OC(=O)c3cccc(OCc4ccccc4)c3)ccc2CC1O (stereo not drawn) | 5.28 |  |  |  | < 4.52
21 | CC(C)(O)[C@H]1Cc2cc3cc(-c4ccc(O)cc4)oc3cc2O1 | 9.00 | Dose-dependent effect |  | Active | < 4.52
22 | COc1ccccc1-c1cc2cc3c(cc2o1)OC(C(C)(C)O)C3 (stereo not drawn) | 6.24 |  |  |  | < 4.52
23 | CC1(C)Oc2cc(OC(=O)c3ccc(Br)cc3)ccc2CC1O (stereo not drawn) | 4.77 |  |  |  | < 4.52

Second part, led by results:

Row | pIC50 [1] | inhibition [3] | inhibition [4] | inhibition [5] | Structure (SMILES) | pIC50 [2]
24 | < 4.52 |  |  |  | CC(C)(O)C1Cc2ccc(OC(=O)c3ccc(-c4cccc([N+](=O)[O-])c4)cc3)cc2O1 (stereo not drawn) | < 4.52
25 | < 4.52 |  |  |  | CC(C)(O)C1Cc2ccc(OC(=O)c3ccc(Br)cc3)cc2O1 (stereo not drawn) | < 4.52
26 | 8.17 |  |  |  | CC(C)(O)C1Cc2cc3cc(-c4cc(O)cc(O)c4)oc3cc2O1 (racemic) [MORACIN O] | < 4.52
27 | 8.38 | Dose-dependent effect | Dose-dependent effect |  | CC(C)(O)C1Cc2cc3cc(-c4ccc(O)cc4)oc3cc2O1 (stereo not drawn) | < 4.52
28 | 5.96 |  |  |  | CC(C)(O)C1Cc2cc3cc(-c4ccncc4)oc3cc2O1 (stereo not drawn) | < 4.52
29 | 4.89 |  |  |  | CC1(C)Oc2cc(OC(=O)c3ccc(OCc4ccccc4)cc3)ccc2CC1O (stereo not drawn) | < 4.52
30 | < 4.52 |  |  |  | CC1(C)Oc2cc(OC(=O)c3ccc(O)cc3)ccc2CC1O (stereo not drawn) | < 4.52
31 | < 4.52 |  |  |  | CC1(C)Oc2cc(OC(=O)c3cc(O)cc(O)c3)ccc2CC1O (stereo not drawn) | < 4.52
32 | 4.58 |  |  |  | CC(C)(O)C1Cc2ccc(OC(=O)c3cc(OCc4ccccc4)cc(OCc4ccccc4)c3)cc2O1 (stereo not drawn) | < 4.52
33 | < 4.52 |  |  |  | CC1(C)Oc2cc(OC(=O)c3ccc(O)c(O)c3)ccc2CC1O (stereo not drawn) | < 4.52
34 | 4.76 |  |  |  | COc1cccc(-c2ccc(C(=O)Oc3ccc4c(c3)OC(C)(C)C(O)C4)cc2)c1 (stereo not drawn) | < 4.52
35 | 4.76 |  |  |  | CC1(C)Oc2cc(OC(=O)c3ccc(-c4cccc([N+](=O)[O-])c4)cc3)ccc2CC1O (stereo not drawn) | < 4.52
